In assay [1] the target is Sodium-dependent serotonin transporter (Rattus norvegicus, UniProt P31652). In words: Displacement of [3H]citalopram from SERT in rat brain stem membrane. Type of assay: cell membranes. The method in brief: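 [³H]Citalopram binding in previously frozen rat brain stem, buffer 50 mM Tris, 5 mM KCl, 120 mM NaCl. Incubation 60 min at 25 °C. Ki values derived from competition binding.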
A general note: Displacement assays read how much labelled ligand stays bound in the presence of the test substance.

Assay [2] addresses Sigma non-opioid intracellular receptor 1 (Cavia porcellus, UniProt Q60492). Kind of assay: Displacement of [3H](+)-pentazocine from sigma 1 receptor in guinea pig brain membrane. Type of assay: cell membranes. The method in brief:
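Tissue was previously frozen guinea pig brain minus cerebellum, incubated 120 min at 25 °C. Ki values derived from competition binding.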

In assay [3] the target is Sodium-dependent dopamine transporter (Rattus norvegicus, UniProt P23977). Kind of assay: Displacement of [3H]WIN-35428 from DAT in rat striatum membrane. Type of assay: cell membranes.
Chain of Sodium-dependent dopamine transporter (P23977 whole entry): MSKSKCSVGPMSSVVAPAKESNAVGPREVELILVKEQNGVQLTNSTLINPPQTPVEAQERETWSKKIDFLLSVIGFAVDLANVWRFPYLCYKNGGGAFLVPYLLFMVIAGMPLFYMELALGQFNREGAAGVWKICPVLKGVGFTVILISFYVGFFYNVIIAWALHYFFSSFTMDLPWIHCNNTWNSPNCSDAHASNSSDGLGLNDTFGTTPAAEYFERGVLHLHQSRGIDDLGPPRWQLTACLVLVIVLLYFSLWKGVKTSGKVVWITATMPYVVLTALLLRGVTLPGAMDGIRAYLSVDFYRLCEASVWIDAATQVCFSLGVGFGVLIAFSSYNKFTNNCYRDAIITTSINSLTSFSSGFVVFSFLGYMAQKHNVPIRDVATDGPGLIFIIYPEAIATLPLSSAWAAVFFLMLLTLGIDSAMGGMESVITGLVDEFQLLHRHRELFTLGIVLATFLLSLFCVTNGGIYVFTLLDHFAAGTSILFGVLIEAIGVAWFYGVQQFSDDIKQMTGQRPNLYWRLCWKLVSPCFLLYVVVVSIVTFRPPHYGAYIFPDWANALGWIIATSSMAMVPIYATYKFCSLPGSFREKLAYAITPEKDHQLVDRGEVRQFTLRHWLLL
The target in another assay is Transporter (Rattus norvegicus, UniProt Q63380). Kind of assay: Displacement of [3H]nisoxetine from NET in rat frontal cortex membrane. Type of assay: cell membranes. The gist of the method:
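Assay used previously frozen rat frontal cortex with [³H]nisoxetine in 50 mM Tris, 5 mM KCl, 120 mM NaCl buffer. Incubated 180 min on ice. Ki values derived from competition binding.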

Assay [4] is filed under the species Rattus norvegicus. In words: Selectivity ratio of Ki for rat brain stem SERT to Ki for rat frontal cortex NET. Type of assay: tissue-based.
Assay [5] in a line: Selectivity ratio of Ki for rat brain stem SERT to Ki for guinea pig brain sigma 1 receptor.
For assay [6], the species on record is Rattus norvegicus. In words: Selectivity ratio of Ki for rat brain stem SERT to Ki for rat striatum DAT. Type of assay: tissue-based.

Chain of Sigma non-opioid intracellular receptor 1 (Q60492 whole entry): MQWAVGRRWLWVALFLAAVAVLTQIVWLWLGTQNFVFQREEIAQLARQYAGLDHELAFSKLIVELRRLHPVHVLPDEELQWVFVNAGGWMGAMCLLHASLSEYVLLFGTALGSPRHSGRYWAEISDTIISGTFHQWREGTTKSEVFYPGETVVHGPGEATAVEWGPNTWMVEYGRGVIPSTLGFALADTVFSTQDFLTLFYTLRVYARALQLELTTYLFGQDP
Chain of Sodium-dependent serotonin transporter (P31652 whole entry): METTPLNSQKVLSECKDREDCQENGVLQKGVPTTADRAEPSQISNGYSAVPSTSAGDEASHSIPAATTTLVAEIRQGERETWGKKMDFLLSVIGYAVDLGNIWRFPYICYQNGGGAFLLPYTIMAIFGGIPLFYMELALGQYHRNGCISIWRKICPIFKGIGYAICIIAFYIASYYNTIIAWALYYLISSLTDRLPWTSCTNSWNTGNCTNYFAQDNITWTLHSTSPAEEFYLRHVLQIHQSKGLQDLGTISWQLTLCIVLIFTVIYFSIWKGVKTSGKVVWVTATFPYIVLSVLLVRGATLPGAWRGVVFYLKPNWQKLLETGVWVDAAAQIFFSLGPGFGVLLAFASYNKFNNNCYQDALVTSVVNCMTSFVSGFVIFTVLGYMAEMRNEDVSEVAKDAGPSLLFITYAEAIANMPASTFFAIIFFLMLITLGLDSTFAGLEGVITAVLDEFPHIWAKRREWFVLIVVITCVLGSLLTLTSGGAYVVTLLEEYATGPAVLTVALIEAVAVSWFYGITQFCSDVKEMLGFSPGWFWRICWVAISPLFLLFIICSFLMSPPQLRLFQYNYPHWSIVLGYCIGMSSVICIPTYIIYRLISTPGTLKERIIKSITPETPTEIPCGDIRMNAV
Chain of Transporter (Q63380 whole entry): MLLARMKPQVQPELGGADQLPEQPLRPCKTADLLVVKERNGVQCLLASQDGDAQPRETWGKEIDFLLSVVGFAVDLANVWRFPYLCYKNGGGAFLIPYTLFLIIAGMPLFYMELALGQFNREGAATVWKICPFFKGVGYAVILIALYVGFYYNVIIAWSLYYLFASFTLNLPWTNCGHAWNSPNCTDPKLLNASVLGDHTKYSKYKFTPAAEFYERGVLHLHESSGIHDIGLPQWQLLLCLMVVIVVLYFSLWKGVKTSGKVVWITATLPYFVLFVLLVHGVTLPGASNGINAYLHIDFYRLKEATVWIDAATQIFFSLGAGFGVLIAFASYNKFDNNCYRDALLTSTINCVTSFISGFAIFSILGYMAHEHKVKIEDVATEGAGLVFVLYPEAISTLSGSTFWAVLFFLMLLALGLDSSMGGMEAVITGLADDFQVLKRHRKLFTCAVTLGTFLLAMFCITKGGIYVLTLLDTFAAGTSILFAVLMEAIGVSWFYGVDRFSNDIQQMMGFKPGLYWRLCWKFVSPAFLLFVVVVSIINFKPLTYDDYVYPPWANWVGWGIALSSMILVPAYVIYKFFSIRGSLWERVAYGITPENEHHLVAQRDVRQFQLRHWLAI

By Ki is commonly meant the dissociation constant of the complex between target and ligand, obtained from inhibition or displacement. A higher Ki goes with weaker binding. For `O=C(CCc1ccccc1)OC(CCN1CCN(CCCN(c2ccc(F)cc2)c2ccc(F)cc2)CC1)c1ccccc1` (stereo not given), the Ki in assay [1] was 1.3 µM; in assay [2], 0.235 µM; in assay [3], 0.0366 µM.
Turning to `O=C(Cc1ccccc1)OC(CCN1CCN(CCCN(c2ccc(F)cc2)c2ccc(F)cc2)CC1)c1ccccc1` (stereo not given), the Ki in assay [1] turned out to be 1.23 µM; in assay [2], 0.135 µM; at Transporter, 2.74 µM; in assay [3], 0.0149 µM. Besides, the results for the Ratio Ki (in the assay listed under Rattus norvegicus [4]; in assay [5]; in the assay filed under Rattus norvegicus [6]) were 184, 9 and 83, respectively.
For `C=CC(=O)O[C@@H](Cc1ccccc1)CN1CCN(CCCN(c2ccc(F)cc2)c2ccc(F)cc2)CC1`, the Ki in assay [1] is 0.66 µM; in assay [2], 0.0455 µM; at Transporter, 0.81 µM; in assay [3], 0.00326 µM.
Consider `OC(CCN1CCN(CCCN(c2ccc(F)cc2)c2ccc(F)cc2)CC1)c1ccccc1` (racemic), for which the affinity in assay [3], expressed as Ki, was 0.00345 µM.
Consider `CCCC(=O)O[C@@H](Cc1ccccc1)CN1CCN(CCCN(c2ccc(F)cc2)c2ccc(F)cc2)CC1`, for which the inhibition constant (Ki) in assay [1] came to 1.68 µM; in assay [2], 0.292 µM; in assay [3], 0.0335 µM.
As to `CCC(=O)O[C@@H](Cc1ccccc1)CN1CCN(CCCN(c2ccc(F)cc2)c2ccc(F)cc2)CC1`, the Ki was found to be 1.04 µM in assay [1], 0.0818 µM in assay [2] and 0.0151 µM in assay [3].
The matching figures for `CC(C)C(=O)OC(CCN1CCN(CCCN(c2ccc(F)cc2)c2ccc(F)cc2)CC1)c1ccccc1` (stereo not given): 0.543 µM, 0.0883 µM and 0.00936 µM.
On to `C=CC(=O)OC(CCN1CCN(CCCN(c2ccc(F)cc2)c2ccc(F)cc2)CC1)c1ccccc1` (stereo not given), for which the Ki was found to be 0.318 µM in assay [1], 0.0873 µM in assay [2], 1.95 µM on Transporter and 0.00671 µM in assay [3].
The matching figures for `CC(=O)OC(CCN1CCN(CCCN(c2ccc(F)cc2)c2ccc(F)cc2)CC1)c1ccccc1` (stereo not given): 0.204 µM, 0.0566 µM, 0.99 µM and 0.00428 µM.
In assay [2], `Fc1ccc(C(OCCN2CCN(CCCc3ccccc3)CC2)c2ccc(F)cc2)cc1` [VANOXERINE] returned a Ki of 0.0508 µM.
For `O[C@H](Cc1ccccc1)CN1CCN(CCCN(c2ccc(F)cc2)c2ccc(F)cc2)CC1`, the Ki was 0.521 µM in assay [1], 0.0334 µM in assay [2], 2.11 µM at Transporter and 0.00536 µM in assay [3].
For `CCCN(CCC)CCc1ccc(OC)c(OCCc2ccccc2)c1`, the Ki in assay [1] is > 10 µM; in assay [3], 3.62 µM.
As to `CCC(=O)OC(CCN1CCN(CCCN(c2ccc(F)cc2)c2ccc(F)cc2)CC1)c1ccccc1` (stereo not given), the Ki is 0.273 µM in assay [1], 0.076 µM in assay [2], 1.5 µM on Transporter and 0.00557 µM in assay [3]. The values for the Ratio Ki (in the assay listed under Rattus norvegicus [4]; in assay [5]; in the assay listed under Rattus norvegicus [6]) were 269, 14 and 49, respectively.
Take `C[C@@H]1CN(CCCn2c3ccccc3c3ccccc32)C[C@H](C)N1` [RIMCAZOLE]: the affinity in assay [3], expressed as Ki, was 0.0977 µM.
Consider `O=C(CCCc1ccccc1)OC(CCN1CCN(CCCN(c2ccc(F)cc2)c2ccc(F)cc2)CC1)c1ccccc1` (stereo not given), for which the Ki in assay [1] is 2.19 µM; in assay [2], 0.246 µM; at Transporter it was > 10 µM; in assay [3], 0.0513 µM.
Regarding `O=C(Cc1ccccc1)O[C@@H](Cc1ccccc1)CN1CCN(CCCN(c2ccc(F)cc2)c2ccc(F)cc2)CC1`, the Ki was found to be 1.95 µM in assay [1], 0.0874 µM in assay [2], 1.68 µM at Transporter and 0.00692 µM in assay [3]. In addition, the Ratio Ki was determined as 243 in the assay filed under Rattus norvegicus [4], 13 in assay [5] and 282 in the assay filed under Rattus norvegicus [6].
For the molecule `O[C@@H](Cc1ccccc1)CN1CCN(CCCN(c2ccc(F)cc2)c2ccc(F)cc2)CC1`, the Ki in assay [1] turned out to be 0.779 µM; in assay [2], 0.0281 µM; on Transporter, 0.766 µM; in assay [3], 0.00172 µM.
As to `CC(=O)O[C@@H](Cc1ccccc1)CN1CCN(CCCN(c2ccc(F)cc2)c2ccc(F)cc2)CC1`, the results for the Ki in assay [1], in assay [2] and in assay [3] were 0.835 µM, 0.075 µM and 0.0217 µM, respectively.

The record behind these values is ChEMBL document CHEMBL1141702 (Bioorg Med Chem Lett, 2008).
